# Measurements gathered from unrelated publications.
# Lines come from different studies, so protocols differ.
# CYP1A1: Cytochrome P450 1A1 (CYP1A1, Homo sapiens, UniProt P04798)
# Enoyl-[acyl-carrier-protein] reductase [NADPH] FabI: Enoyl-[acyl-carrier-protein] reductase [NADPH] FabI (Staphylococcus aureus, UniProt Q6GI75)
# FOLH1: Glutamate carboxypeptidase 2 (FOLH1, Homo sapiens, UniProt Q04609)
# BCL2: Apoptosis regulator Bcl-2 (BCL2, Homo sapiens, UniProt P10415)
SMILES,target,test,setting,Ki
C#Cc1cccc(-c2cc(=O)c3ccccc3o2)c1,CYP1A1,"enzyme activity, inhibitor, fluorescence","6 min, pH 7.6",41 nM
NCCCC[C@H](NC(=O)[C@@H]1CCCN1C(=O)[C@@H]1CSSC[C@H](NC(=O)CNC(=O)CNC(=O)CN)C(=O)N[C@@H](Cc2ccc(O)cc2)C(=O)N[C@@H](Cc2ccccc2)C(=O)N[C@@H](CCC(N)=O)C(=O)N[C@@H](CC(N)=O)C(=O)N1)C(=O)NCC(N)=O,"Vasopressin V1a receptor (AVPR1A, Homo sapiens, UniProt P37288)","ligand displacement, radioligand",cell membranes,1100 nM
CCc1cc(O)c(Oc2ccc(C(N)=O)cc2F)cc1F,Enoyl-[acyl-carrier-protein] reductase [NADPH] FabI,"enzyme activity, inhibitor",,0.08 nM
O=C(O)CCC(NC(=O)NC(CCCCNC(=O)CCCCCCC(=O)NC(CCCCNC(=O)CN1CCN(CC(=O)O)CCN(CC(=O)O)CCN(CC(=O)O)CC1)C(=O)OCc1ccccc1)C(=O)O)C(=O)O.[Ga+3] (stereo not drawn),FOLH1,"enzyme activity, inhibitor, fluorescence",,29 nM
CC[C@H](C)[C@H](NC(=O)[C@H](CCC(=O)O)NC(=O)[C@H](CC(=O)O)NC(=O)CNC(=O)[C@H](CC(C)C)NC(=O)[C@H](CCCNC(=N)N)NC(=O)[C@H](CCCNC(=N)N)NC(=O)[C@H](CC(C)C)NC(=O)CNC(=O)[C@H](CCC(N)=O)NC(=O)[C@@H](NC(=O)[C@H](CCSC)NC(=O)[C@H](Cc1c[nH]c2ccccc12)NC(=O)[C@@H](NC(=O)[C@H](CCC(=O)O)NC(=O)[C@@H]1CCCN1C(=O)[C@H](CCCNC(=N)N)NC(C)=O)[C@@H](C)CC)[C@@H](C)O)C(=O)N[C@@H](CC(N)=O)C(=O)N[C@@H](C)C(=O)N[C@@H](Cc1ccc(O)cc1)C(=O)N[C@@H](Cc1ccc(O)cc1)C(=O)N[C@@H](C)C(=O)N[C@@H](CCCNC(=N)N)C(N)=O,BCL2,"ligand displacement, FP",,~2900 nM
CCc1cc(O)c(Oc2cccnc2F)cc1F,Enoyl-[acyl-carrier-protein] reductase [NADPH] FabI,"enzyme activity, inhibitor",,0.35 nM
COc1cc(O)c(CC=C(C)C)c2c1C(=O)CC(c1ccc(O)cc1)O2 (stereo not drawn),CYP1A1,"enzyme activity, inhibitor, fluorescence","15 min, pH 7.4",1600 nM
CC[C@H](C)[C@H](NC(=O)[C@H](CCCCN)NC(=O)[C@H](CCCNC(=N)N)NC(=O)[C@H](CC(C)C)NC(=O)[C@H](CCC(N)=O)NC(=O)[C@H](C)NC(=O)[C@H](C)NC(=O)[C@H](Cc1ccccc1)NC(=O)[C@H](CCC(=O)O)NC(=O)[C@@H]1CCCN1C(=O)[C@@H]1CCCN1C(=O)[C@H](CC(C)C)NC(=O)[C@H](CCC(=O)O)NC(=O)[C@H](C)NC(C)=O)C(=O)NCC(=O)N[C@@H](CC(=O)O)C(=O)N[C@@H](CCCCN)C(=O)N[C@H](C(=O)N[C@@H](Cc1ccc(O)cc1)C(=O)N[C@@H](CS)C(N)=O)C(C)C,"Bcl-2-like protein 2 (BCL2L2, Homo sapiens, UniProt Q92843)","ligand displacement, FP",,~14000 nM
CC(C)=CCc1c(O)cc(O)c2c1O[C@H](c1ccc(O)cc1)CC2=O,CYP1A1,"enzyme activity, inhibitor, fluorescence","15 min, pH 7.4",200 nM
O=C(O)CCC(NC(=O)NC(CCCCNC(=O)CCCCCCC(=O)NCCCCC(NC(=O)C(Cc1ccccc1)NC(=O)C(Cc1ccccc1)NC(=O)CN1CCN(CC(=O)O)CCN(CC(=O)O)CCN(CC(=O)O)CC1)C(=O)O)C(=O)O)C(=O)O (stereo not drawn),FOLH1,"enzyme activity, inhibitor, fluorescence",,1.23 nM
CC[C@H](C)[C@H](NC(=O)[C@H](CCC(=O)O)NC(=O)[C@H](CC(=O)O)NC(=O)CNC(=O)[C@H](CC(C)C)NC(=O)[C@H](CCCNC(=N)N)NC(=O)[C@H](CCC(N)=O)NC(=O)[C@H](CC(C)C)NC(=O)[C@H](CO)NC(=O)[C@H](CCC(N)=O)NC(=O)[C@@H](NC(=O)[C@H](CC(C)C)NC(=O)[C@H](Cc1c[nH]c2ccccc12)NC(=O)[C@@H](NC(=O)[C@H](CCC(=O)O)NC(=O)[C@@H]1CCCN1C(=O)[C@H](CCCNC(=N)N)NC(C)=O)[C@@H](C)CC)[C@@H](C)O)C(=O)N[C@@H](CC(N)=O)C(=O)N[C@@H](C)C(=O)N[C@@H](Cc1ccc(O)cc1)C(=O)N[C@@H](Cc1ccc(O)cc1)C(=O)N[C@@H](C)C(=O)N[C@@H](CCCNC(=N)N)C(N)=O,BCL2,"ligand displacement, FP",,~2700 nM
O=c1cc(-c2ccccc2)oc2c1ccc1ccccc12,CYP1A1,"enzyme activity, inhibitor, fluorescence","6 min, pH 7.6",43 nM
